Measured values: ChEMBL document CHEMBL4184296, “Novel inhibitors of Staphylococcus aureus RnpA that synergize with mupirocin” (Bioorg Med Chem Lett, 2018)
≈ marks a conversion by molar mass, not a printed value.

Assays:
[1] = molecular target: T1, Ribonuclease P protein component (Staphylococcus aureus, UniProt P0A0H5); experiment: Inhibition of Staphylococcus aureus RnpA-mediated mRNA degradation after 15 to 30 mins by ethidium bromide staining based agarose gel electrophoresis
T1 sequence (P0A0H5 whole entry): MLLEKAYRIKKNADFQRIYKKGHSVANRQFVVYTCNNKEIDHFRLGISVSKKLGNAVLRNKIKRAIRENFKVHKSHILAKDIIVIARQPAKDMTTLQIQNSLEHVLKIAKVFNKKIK
In short: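 Recombinant S. aureus RnpA (≥97% purity) tested for inhibition of in vitro mRNA degradation.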

[2] = Inhibition of Staphylococcus aureus RnpA/RnpB-mediated tRNA cleavage after 15 mins by ethidium bromide staining based polyacrylamide gel electrophoresis
In short: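 RNase P reconstituted from equimolar S. aureus RnpA and rnpB; inhibition of in vitro tRNA maturation (cleavage) measured.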

Staphylococcus aureus [3] = experiment: Antibacterial activity against Staphylococcus aureus UAMS-1 after 18 hrs by Mueller-Hinton broth analysis; format: functional; details: UAMS-1, 18 h
In short: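 S. aureus UAMS-1, a methicillin-sensitive osteomyelitis clinical isolate, tested by CLSI broth method in 96-well format. MIC taken as the lowest compound concentration with no visible growth.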

HepG2 = experiment: Cytotoxicity against human HepG2 cells assessed as reduction in cell viability after 24 hrs by MTT assay; format: cell-based; details: hepg2, 24 h
In short: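 Human HepG2 hepatocytes; overt cytotoxicity measured by MTT method. Value reported as the lowest concentration causing cytotoxicity.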

Staphylococcus aureus [4] = experiment: Potentiation of mupirocin-induced antibacterial activity against Staphylococcus aureus UAMS-1 assessed as fractional inhibitory concentration index at 4 ug/ml by checkerboard assay; format: functional
In short: (§1)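 Checkerboard assay: wells seeded with 1 × 10^5 CFU ml-1 S. aureus UAMS-1. Test compound in 2-fold steps (0, 0.5, 1, 2, 4, 8, 16, 32 µg/mL) crossed with mupirocin (0, 0.03125, 0.0625, 0.125 µg/mL). Plates incubated 18 h at 37 °C, then growth read. FICI = (MIC compound combined / MIC alone) + (MIC mupirocin combined / MIC mupirocin alone).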

Staphylococcus aureus [5] = experiment: Potentiation of mupirocin-induced antibacterial activity against Staphylococcus aureus UAMS-1 assessed as mupirocin MIC at 8 ug/ml by checkerboard assay (reference value: 0.125 microg/ml); format: functional; in short: as §1
Staphylococcus aureus [6] = experiment: Potentiation of mupirocin-induced antibacterial activity against Staphylococcus aureus UAMS-1 assessed as fractional inhibitory concentration index at 0.5 ug/ml by checkerboard assay; format: functional; in short: as §1
Staphylococcus aureus [7] = experiment: Potentiation of mupirocin-induced antibacterial activity against Staphylococcus aureus UAMS-1 assessed as fractional inhibitory concentration index at 8 ug/ml by checkerboard assay; format: functional; in short: as §1
Staphylococcus aureus [8] = experiment: Potentiation of mupirocin-induced antibacterial activity against Staphylococcus aureus UAMS-1 assessed as fractional inhibitory concentration index at 16 ug/ml by checkerboard assay; format: functional; in short: as §1
Staphylococcus aureus [9] = experiment: Potentiation of mupirocin-induced antibacterial activity against Staphylococcus aureus UAMS-1 assessed as mupirocin MIC at 4 ug/ml by checkerboard assay (reference value: 0.125 microg/ml); format: functional; in short: as §1
Staphylococcus aureus [10] = experiment: Potentiation of mupirocin-induced antibacterial activity against Staphylococcus aureus UAMS-1 assessed as mupirocin MIC at 2 ug/ml by checkerboard assay (reference value: 0.125 microg/ml); format: functional; in short: as §1
Staphylococcus aureus [11] = experiment: Potentiation of mupirocin-induced antibacterial activity against Staphylococcus aureus UAMS-1 assessed as mupirocin MIC at 1 ug/ml by checkerboard assay (reference value: 0.125 microg/ml); format: functional; in short: as §1
Staphylococcus aureus [12] = experiment: Potentiation of mupirocin-induced antibacterial activity against Staphylococcus aureus UAMS-1 assessed as fractional inhibitory concentration index at 1 ug/ml by checkerboard assay; format: functional; in short: as §1

CC(C)c1ccc(OCC(=O)NNC(=S)NC(=O)c2ccc(-c3ccccc3)o2)cc1
IC50 [1]: 40 µM | IC50 [2]: 50 µM | MIC (Staphylococcus aureus [3]): 64 µg/mL (≈ 146 µM) | MTC (HepG2): 64 µg/mL

CC(C)c1ccc(OCC(=O)NNC(=S)NC(=O)c2cc3ccccc3o2)cc1
IC50 [2]: 1 µM | MIC (Staphylococcus aureus [3]): 32 µg/mL (≈ 77.8 µM) | MTC (HepG2): > 128 µg/mL | fractional inhibitory concentration index (FICI) (Staphylococcus aureus [4]): 0.25 | MIC (Staphylococcus aureus [5]): 0.0312 µg/mL | fractional inhibitory concentration index (FICI) (Staphylococcus aureus [6]): 0.508

Cc1cc(/C=C(/C#N)C(=O)Nc2cccc(Br)c2)c(C)n1-c1ccc(C(=O)O)cc1
IC50 [1]: 100 µM | IC50 [2]: 175 µM | MIC (Staphylococcus aureus [3]): 32 µg/mL (≈ 68.9 µM) | MTC (HepG2): 25 µg/mL

CC(C)c1ccc(OCC(=O)NNC(=S)NC(=O)Cc2ccco2)cc1
IC50 [1]: 25 µM | MTC (HepG2): 32 µg/mL

CC(C)c1ccc(OCC(=O)NNC(=S)NC(=O)c2cc3cc(F)ccc3[nH]2)cc1
IC50 [1]: < 50 µM | IC50 [2]: < 50 µM | MTC (HepG2): 256 µg/mL

CC(C)c1ccc(OCC(=O)NNC(=S)NC(=O)c2ccccc2)cc1
IC50 [1]: > 500 µM | IC50 [2]: 350 µM | MIC (Staphylococcus aureus [3]): 64 µg/mL (≈ 172 µM) | MTC (HepG2): 512 µg/mL

CC(C)c1ccc(OCC(=O)NNC(=S)NC(=O)c2cc3ccccc3s2)cc1
IC50 [2]: 100 µM | MTC (HepG2): 512 µg/mL

CC(C)c1ccc(OCC(=O)NNC(=S)NC(=O)c2cccs2)cc1
IC50 [1]: 250 µM | IC50 [2]: 25 µM | MIC (Staphylococcus aureus [3]): 64 µg/mL (≈ 170 µM) | MTC (HepG2): > 256 µg/mL

CC(C)c1ccc(OCC(=O)NNC(=S)NC(=O)c2cc3ccccc3n2C)cc1
IC50 [2]: 50 µM | MTC (HepG2): > 256 µg/mL

CC(C)c1ccc(OCC(=O)NNC(=S)NC(=O)c2ccccn2)cc1
IC50 [2]: 1 µM | MTC (HepG2): > 128 µg/mL | MIC (Staphylococcus aureus [5]): 0.0625 µg/mL | fractional inhibitory concentration index (FICI) (Staphylococcus aureus [7]): 0.5 | fractional inhibitory concentration index (FICI) (Staphylococcus aureus [6]): 0.516 | fractional inhibitory concentration index (FICI) (Staphylococcus aureus [8]): 0.625

Cc1ccc(C(=O)NC(=S)NNC(=O)COc2ccc(C(C)C)cc2)o1
IC50 [2]: 105 µM | MTC (HepG2): > 128 µg/mL | fractional inhibitory concentration index (FICI) (Staphylococcus aureus [4]): 0.5 | MIC (Staphylococcus aureus [9]): 0.0312 µg/mL | fractional inhibitory concentration index (FICI) (Staphylococcus aureus [6]): 0.53

CC(C)c1ccc(OCC(=O)NNC(=S)NC(=O)c2ccc(Br)o2)cc1
IC50 [2]: 40 µM | MTC (HepG2): > 128 µg/mL | MIC (Staphylococcus aureus [10]): 0.0625 µg/mL | fractional inhibitory concentration index (FICI) (Staphylococcus aureus [7]): 0.375 | fractional inhibitory concentration index (FICI) (Staphylococcus aureus [6]): 0.516

Cc1ccoc1C(=O)NC(=S)NNC(=O)COc1ccc(C(C)C)cc1
IC50 [2]: 150 µM | MTC (HepG2): > 128 µg/mL

CC(C)c1ccc(OCC(=O)NNC(=S)NC(=O)c2cc3cc(Cl)ccc3[nH]2)cc1
IC50 [2]: 100 µM | MTC (HepG2): 256 µg/mL

CC(C)c1ccc(OCC(=O)NNC(=S)NC(=O)c2ccno2)cc1
IC50 [2]: > 500 µM | MTC (HepG2): > 128 µg/mL

CC(C)c1ccc(OCC(=O)NNC(=S)NC(=O)c2nc3ccccc3[nH]2)cc1
IC50 [2]: 90 µM | MTC (HepG2): 512 µg/mL

CC(C)c1ccc(OCC(=O)NNC(=S)NC(=O)c2cc3ccccc3[nH]2)cc1
IC50 [2]: 0.5 µM | MTC (HepG2): > 256 µg/mL | MIC (Staphylococcus aureus [11]): 0.0625 µg/mL | fractional inhibitory concentration index (FICI) (Staphylococcus aureus [12]): 0.56

CC(C)c1ccc(OCC(=O)NNC(=S)NC(=O)c2ccncc2)cc1
IC50 [2]: 150 µM | MTC (HepG2): > 512 µg/mL

CC(C)c1ccc(OCC(=O)NNC(=S)NC(=O)c2cnco2)cc1
IC50 [2]: 50 µM | MTC (HepG2): 64 µg/mL

CC(C)c1ccc(OCC(=O)NNC(=S)NC(=O)c2ccco2)cc1
IC50 [2]: 140 µM | MIC (Staphylococcus aureus [3]): 16 µg/mL (≈ 44.3 µM) | MTC (HepG2): > 128 µg/mL | fractional inhibitory concentration index (FICI) (Staphylococcus aureus [4]): 0.49 | MIC (Staphylococcus aureus [9]): 0.0625 µg/mL

COc1ccc2[nH]c(C(=O)NC(=S)NNC(=O)COc3ccc(C(C)C)cc3)cc2c1
MTC (HepG2): 32 µg/mL

CC(C)c1ccc(OCC(=O)NNC(=S)NC(=O)c2cc3ccc(Cl)cc3[nH]2)cc1
IC50 [2]: < 50 µM | MTC (HepG2): 32 µg/mL

CC(C)c1ccc(OCC(=O)NNC(=S)NC(=O)c2coc3ccccc23)cc1
IC50 [1]: > 250 µM | IC50 [2]: 25 µM | MIC (Staphylococcus aureus [3]): 128 µg/mL (≈ 311 µM) | MTC (HepG2): 128 µg/mL

CC(C)c1ccc(OCC(=O)NNC(=S)NC(=O)c2ccoc2)cc1
IC50 [1]: 250 µM | IC50 [2]: 150 µM | MTC (HepG2): 16 µg/mL

CC(C)c1ccc(OCC(=O)NNC(=S)NC(=O)/C=C/c2ccco2)cc1
IC50 [2]: 32 µM | MTC (HepG2): > 256 µg/mL

CC(C)c1ccc(OCC(=O)NNC(=S)NC(=O)c2cccnc2)cc1
IC50 [2]: 160 µM | MTC (HepG2): > 256 µg/mL

CC(C)c1ccc(OCC(=O)NNC(=S)NC(=O)/C=C/c2cc3ccccc3o2)cc1
IC50 [2]: 26 µM | MIC (Staphylococcus aureus [3]): > 256 µg/mL | MTC (HepG2): 256 µg/mL

CC(C)c1ccc(OCC(=O)NNC(=S)NC(=O)c2c[nH]c3ccccc23)cc1
IC50 [2]: 90 µM | MTC (HepG2): > 128 µg/mL | MIC (Staphylococcus aureus [5]): 0.0625 µg/mL | fractional inhibitory concentration index (FICI) (Staphylococcus aureus [7]): 0.5

COc1ccc2cc(C(=O)NC(=S)NNC(=O)COc3ccc(C(C)C)cc3)[nH]c2c1
IC50 [1]: 50 µM | MIC (Staphylococcus aureus [3]): > 256 µg/mL | MTC (HepG2): > 512 µg/mL

CC(C)c1ccc(OCC(=O)NNC(=S)NC(=O)c2ccc[nH]2)cc1
IC50 [1]: > 250 µM | IC50 [2]: 25 µM | MIC (Staphylococcus aureus [3]): 16 µg/mL (≈ 44.4 µM) | MTC (HepG2): 16 µg/mL

CC(C)c1ccc(OCC(=O)NNC(=S)NC(=O)c2ccsc2)cc1
IC50 [2]: 395 µM | MTC (HepG2): > 256 µg/mL
